Test results taken from ChEMBL document CHEMBL1147968, “Novel lbeta-methylcarbapenems having cyclic sulfonamide moieties: synthesis and evaluation of in vitro antibacterial activity” (2007).

Key:
Priestia megaterium = assay: Antibacterial activity against Bacillus megaterium after 18 to 24 hrs by agar dilution method; type: functional
Procedure, shortened: (§1)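 MICs were determined by agar dilution on test agar. An overnight tryptosoy broth culture was diluted in the same broth to about 10⁶ cells/mL and spotted with an inoculating device onto agar containing serial twofold dilutions of compound. Plates were incubated at 37 °C for 18–20 h, and the MIC was the lowest concentration with no visible growth.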

Micrococcus luteus = assay: Antibacterial activity against Micrococcus luteus ATCC 9341 after 18 to 24 hrs by agar dilution method; type: functional; procedure, shortened: as §1
Pseudomonas aeruginosa [1] = assay: Antibacterial activity against Pseudomonas aeruginosa 77/2 after 18 to 24 hrs by agar dilution method; type: functional; procedure, shortened: as §1
Staphylococcus = assay: Antibacterial activity against coagulase negative Staphylococcus after 18 to 24 hrs by agar dilution method; type: functional
Procedure, shortened: (§2)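 Agar dilution on test agar holding serial twofold dilutions of compound. Overnight tryptosoy broth cultures were diluted in the same broth to about 10⁶ cells/mL and spotted with an inoculating device. Plates were incubated at 37 °C for 18–20 h.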

[2] = Antibacterial activity against Salmonella oranienburg after 18 to 24 hrs by agar dilution method; type: functional, Salmonella enterica subsp. enterica serovar Oranienburg; conditions: Salmonella enterica; procedure, shortened: as §1
Proteus mirabilis [3] = assay: Antibacterial activity against Proteus mirabilis 174/3 after 18 to 24 hrs by agar dilution method; type: functional; procedure, shortened: as §1
Escherichia coli [4] = assay: Antibacterial activity against Escherichia coli 0114 after 18 to 24 hrs by agar dilution method; type: functional; procedure, shortened: as §1
Pseudomonas aeruginosa [5] = assay: Antibacterial activity against Pseudomonas aeruginosa 9027 after 18 to 24 hrs by agar dilution method; type: functional; procedure, shortened: as §1
Klebsiella pneumoniae [6] = assay: Antibacterial activity against Klebsiella pneumoniae 477 after 18 to 24 hrs by agar dilution method; type: functional; procedure, shortened: as §1
Salmonella typhi = assay: Antibacterial activity against Salmonella typhi after 18 to 24 hrs by agar dilution method; type: functional, Salmonella enterica subsp. enterica serovar Typhi; conditions: Salmonella enterica
Procedure, shortened: (§3)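 Agar dilution on test agar with serial twofold dilutions of compound. Overnight tryptosoy broth cultures diluted in the same broth to about 10⁶ cells/mL, then applied with an inoculating device. Plates incubated at 37 °C for 18–20 h.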

Streptococcus agalactiae [7] = assay: Antibacterial activity against Streptococcus agalactiae 32 after 18 to 24 hrs by agar dilution method; type: functional; procedure, shortened: as §1
Streptococcus pneumoniae = assay: Antibacterial activity against Streptococcus pneumoniae 0025 after 18 to 24 hrs by agar dilution method; type: functional; procedure, shortened: as §1
Trueperella pyogenes = assay: Antibacterial activity against Corynebacterium pyogenes after 18 to 24 hrs by agar dilution method; type: functional; procedure, shortened: as §1
Enterococcus durans = assay: Antibacterial activity against Streptococcus durans D after 18 to 24 hrs by agar dilution method; type: functional; procedure, shortened: as §1
Streptococcus pyogenes = assay: Antibacterial activity against Streptococcus pyogenes 9889 after 18 to 24 hrs by agar dilution method; type: functional; procedure, shortened: as §2
Serratia marcescens [8] = assay: Antibacterial activity against Serratia marcescens 370 after 18 to 24 hrs by agar dilution method; type: functional; procedure, shortened: as §1
Serratia marcescens [9] = assay: Antibacterial activity against Serratia marcescens 6093 after 18 to 24 hrs by agar dilution method; type: functional; procedure, shortened: as §1
Citrobacter freundii = assay: Antibacterial activity against Citrobacter freundii 323 after 18 to 24 hrs by agar dilution method; type: functional; procedure, shortened: as §1
Pseudomonas aeruginosa [10] = assay: Antibacterial activity against Pseudomonas aeruginosa 880/2 after 18 to 24 hrs by agar dilution method; type: functional; procedure, shortened: as §1
[11] = Antibacterial activity against Salmonella give after 18 to 24 hrs by agar dilution method; type: functional, Salmonella enterica subsp. enterica serovar Give; conditions: Salmonella enterica; procedure, shortened: as §1
Enterobacter cloacae [12] = assay: Antibacterial activity against Enterobacter cloacae after 18 to 24 hrs by agar dilution method; type: functional; procedure, shortened: as §1
Proteus mirabilis [13] = assay: Antibacterial activity against Proteus mirabilis 112/3 after 18 to 24 hrs by agar dilution method; type: functional; procedure, shortened: as §1
Proteus vulgaris = assay: Antibacterial activity against Proteus vulgaris 868 after 18 to 24 hrs by agar dilution method; type: functional; procedure, shortened: as §1
Enterococcus faecalis = assay: Antibacterial activity against Enterococcus faecalis 2347 after 18 to 24 hrs by agar dilution method; type: functional; procedure, shortened: as §1
Salmonella paratyphi = assay: Antibacterial activity against Salmonella paratyphi A after 18 to 24 hrs by agar dilution method; type: functional, Salmonella enterica subsp. enterica serovar Paratyphi A; conditions: Salmonella enterica; procedure, shortened: as §3
Burkholderia cepacia = assay: Antibacterial activity against Pseudomonas cepacia after 18 to 24 hrs by agar dilution method; type: functional; procedure, shortened: as §1
Klebsiella pneumoniae [14] = assay: Antibacterial activity against Klebsiella pneumoniae 523 after 18 to 24 hrs by agar dilution method; type: functional; procedure, shortened: as §1
Escherichia coli [15] = assay: Antibacterial activity against Escherichia coli 086 after 18 to 24 hrs by agar dilution method; type: functional; procedure, shortened: as §1
Salmonella typhimurium = assay: Antibacterial activity against Salmonella Typhimurium after 18 to 24 hrs by agar dilution method; type: functional, Salmonella enterica subsp. enterica serovar Typhimurium; conditions: Salmonella enterica; procedure, shortened: as §1
Staphylococcus aureus [16] = assay: Antibacterial activity against Staphylococcus aureus giorgio after 18 to 24 hrs by agar dilution method; type: functional; procedure, shortened: as §1
Escherichia coli [17] = assay: Antibacterial activity against Escherichia coli 04 after 18 to 24 hrs by agar dilution method; type: functional; procedure, shortened: as §1
Escherichia coli [18] = assay: Antibacterial activity against Escherichia coli 0126 after 18 to 24 hrs by agar dilution method; type: functional; procedure, shortened: as §1
Staphylococcus aureus [19] = assay: Antibacterial activity against Staphylococcus aureus 209P after 18 to 24 hrs by agar dilution method; type: functional; procedure, shortened: as §1
Salmonella = assay: Antibacterial activity against Salmonella orion after 18 to 24 hrs by agar dilution method; type: functional; procedure, shortened: as §1
Serratia marcescens [20] = assay: Antibacterial activity against Serratia marcescens 3349 after 18 to 24 hrs by agar dilution method; type: functional; procedure, shortened: as §1
Pseudomonas aeruginosa [21] = assay: Antibacterial activity against Pseudomonas aeruginosa 5455 after 18 to 24 hrs by agar dilution method; type: functional; procedure, shortened: as §1
[22] = tested on: Corynebacterium diphtheriae; assay: Antibacterial activity against Corynebacterium diphtheriae after 18 to 24 hrs by agar dilution method; type: functional; procedure, shortened: as §1
Streptococcus agalactiae [23] = assay: Antibacterial activity against Streptococcus agalactiae B after 18 to 24 hrs by agar dilution method; type: functional; procedure, shortened: as §1
Pasteurella multocida = assay: Antibacterial activity against Pasteurella multocida after 18 to 24 hrs by agar dilution method; type: functional; procedure, shortened: as §1
Staphylococcus aureus [24] = assay: Antibacterial activity against Staphylococcus aureus 503 after 18 to 24 hrs by agar dilution method; type: functional; procedure, shortened: as §1
Pseudomonas aeruginosa [25] = assay: Antibacterial activity against Pseudomonas aeruginosa 110/2 after 18 to 24 hrs by agar dilution method; type: functional; procedure, shortened: as §1
Escherichia coli [26] = assay: Antibacterial activity against Escherichia coli V6311/65 after 18 to 24 hrs by agar dilution method; type: functional; procedure, shortened: as §1
Providencia rettgeri [27] = assay: Antibacterial activity against Proteus rettgeri 936 after 18 to 24 hrs by agar dilution method; type: functional; procedure, shortened: as §1
Escherichia coli [28] = assay: Antibacterial activity against Escherichia coli TEM after 18 to 24 hrs by agar dilution method; type: functional; procedure, shortened: as §1
Enterobacter cloacae [29] = assay: Antibacterial activity against Enterobacter cloacae 417 after 18 to 24 hrs by agar dilution method; type: functional; procedure, shortened: as §1
Serratia marcescens [30] = assay: Antibacterial activity against Serratia marcescens 14273 after 18 to 24 hrs by agar dilution method; type: functional; procedure, shortened: as §1
Staphylococcus aureus [31] = assay: Antibacterial activity against Staphylococcus aureus 1218 after 18 to 24 hrs by agar dilution method; type: functional; procedure, shortened: as §1
Haemophilus influenzae = assay: Antibacterial activity against Haemophilus influenzae 1210 after 18 to 24 hrs by agar dilution method; type: functional; procedure, shortened: as §1
Enterococcus faecium = assay: Antibacterial activity against Streptococcus faecium 77A after 18 to 24 hrs by agar dilution method; type: functional; procedure, shortened: as §1
Providencia rettgeri [32] = assay: Antibacterial activity against Proteus rettgeri 937 after 18 to 24 hrs by agar dilution method; type: functional; procedure, shortened: as §1
Enterobacter cloacae [33] = assay: Antibacterial activity against Enterobacter cloacae 34 after 18 to 24 hrs by agar dilution method; type: functional; procedure, shortened: as §1
Bacillus subtilis = assay: Antibacterial activity against Bacillus subtilis ATCC 6633 after 18 to 24 hrs by agar dilution method; type: functional; procedure, shortened: as §1
Escherichia coli [34] = assay: Antibacterial activity against Escherichia coli 1507 after 18 to 24 hrs by agar dilution method; type: functional; procedure, shortened: as §1
Acinetobacter baumannii = assay: Antibacterial activity against Acinetobacter baumannii 2289 after 18 to 24 hrs by agar dilution method; type: functional; procedure, shortened: as §1

Measured: MIC

C[C@@H](O)C1C(=O)N2C(C(=O)O)=C(S[C@@H]3CN[C@H](CN4CCCN(C)S4(=O)=O)C3)[C@H](C)C12 (some centres undefined)
0.4 µg/mL: Pseudomonas aeruginosa [10] | Proteus vulgaris | Burkholderia cepacia | Providencia rettgeri [27] | Serratia marcescens [30] | Providencia rettgeri [32]
0.05 µg/mL: Priestia megaterium | Klebsiella pneumoniae [6] | Salmonella paratyphi | Staphylococcus aureus [16] | Pasteurella multocida | Escherichia coli [26]
6.25 µg/mL: Staphylococcus aureus [31]
1.56 µg/mL: Pseudomonas aeruginosa [21]
1.6 µg/mL: Pseudomonas aeruginosa [1] | Pseudomonas aeruginosa [5]
0.025 µg/mL: Citrobacter freundii | Klebsiella pneumoniae [14] | Escherichia coli [17] | Enterobacter cloacae [33]
0.8 µg/mL: Pseudomonas aeruginosa [25]
3.12 µg/mL: Enterococcus faecalis | Haemophilus influenzae | Acinetobacter baumannii
0.1 µg/mL: [2] | Enterococcus durans | Serratia marcescens [8] | [11] | Salmonella typhimurium | Salmonella
0.2 µg/mL: Proteus mirabilis [3] | Serratia marcescens [9] | Proteus mirabilis [13]
0.01 µg/mL: Streptococcus pneumoniae | Trueperella pyogenes | Enterobacter cloacae [12] | [22] | Staphylococcus aureus [24] | Escherichia coli [28]
< 0.01 µg/mL: Streptococcus agalactiae [7] | Streptococcus pyogenes | Enterococcus faecium
0.049 µg/mL: Staphylococcus | Serratia marcescens [20]
0.03 µg/mL: Salmonella typhi | Bacillus subtilis
0.02 µg/mL: all other assays above
